Data taken from ChEMBL document CHEMBL1125146, “The development of a novel series of (quinolin-2-ylmethoxy)phenyl-containing compounds as high-affinity leukotriene receptor antagonists. 3. Structural variation of the acidic side chain to give antagonists of enhanced potency” (J Med Chem, 1990).
Active and inactive are the calls of the source. No cut-off for these calls is given here.

Experiments:
[1] = test system: Cavia porcellus; test: (§1) Tested in vivo for LTD4-induced […] after oral administration by Dermal wheal assay method; assay type: functional; parameters: concentration or dose not given beside the values
Procedure, shortened: (§2)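 Guinea pigs dosed orally, usually at a single dose, with full dose-response curves for selected compounds. Read-out was antagonism of wheal and flare from intradermal injection of 100 ng LTD4. Five or more animals per dose.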

[2] = test system: Cavia porcellus; test: (§3) Tested in vivo for antigen-induced systemic anaphylaxis after oral administration; assay type: functional; parameters: concentration or dose not given beside the values
[3] = species on record: Cavia porcellus; test: Inhibition of leukotriene-induced contractions of peripheral guinea pig lung strip; assay type: functional, organism-based
Procedure, shortened: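 Peripheral guinea pig lung parenchymal strips were challenged with single spasmogen concentrations (LTC4, LTD4 or LTE4), washed, equilibrated, then rechallenged with or without compound. Compound was preincubated at least 5 min before spasmogen. Each tissue served as its own control and was standardized with 1 μM histamine.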

[4] = target: Cavia porcellus CysLT1 receptor; test: In vitro binding affinity against cysteinyl leukotriene D4 receptor from guinea pig lung membrane
[5] = test system: Cavia porcellus; test: as §1; assay type: functional; procedure, shortened: as §2
[6] = test system: Cavia porcellus; test: as §3; assay type: functional
[7] = test system: Cavia porcellus; test: Tested in vivo for antigen-induced systemic anaphylaxis after oral administration; inactive; assay type: functional, organism-based
[8] = test system: Cavia porcellus; test: Tested in vivo for LTD4-induced […] after oral administration by Dermal wheal assay method; inactive; assay type: functional, organism-based; procedure, shortened: as §2

SMILES	IC50 [3]	Ki [4]	Inhibition [1]	Inhibition [2]	ED50 [5]	ED50 [6]	ED50 [7]	ED50 [8]
c1cc(CCCCc2nnn[nH]2)cc(OCc2ccc3ccccc3n2)c1	105 nM	20 nM	16%	83%				
CC(CCc1ccc(OCc2ccc3ccccc3n2)cc1)Cc1nnn[nH]1 (stereo unspecified)	20 nM	25 nM						
COc1cc(C(=O)NS(=O)(=O)c2ccccc2)ccc1Cn1ncc2ccc(NC(=O)OC3CCCC3)cc21 [ICI-198615]	0.4 nM	0.2 nM		0%	> 30 mg/kg			
CC(CCc1cccc(OCc2ccc3ccccc3n2)c1)Cc1nnn[nH]1 (stereo unspecified)	45 nM	17 nM		27%	2.8 mg/kg			
CC(CCCC(=O)O)c1cccc(OCc2ccc3ccccc3n2)c1 (stereo unspecified)	500 nM	90 nM						
c1ccc(C(CCc2nnn[nH]2)Cc2cccc(OCc3ccc4ccccc4n3)c2)cc1 (stereo unspecified)	24 nM	14 nM	61%					
CC(CCCc1nnn[nH]1)c1cccc(OCc2ccc3ccccc3n2)c1 (stereo unspecified)	250 nM	31 nM	62%					
CC(CCc1cccc(OCc2ccc3ccccc3n2)c1)CC(=O)O (stereo unspecified)	800 nM	70 nM						
CC(Cc1cccc(OCc2ccc3ccccc3n2)c1)CC(C)C(=O)O (stereo unspecified)	500 nM	24 nM						
CC(CCCc1nnn[nH]1)c1ccc(OCc2ccc3ccccc3n2)cc1 (stereo unspecified)	170 nM	43 nM						
CC(CCc1nnn[nH]1)Cc1ccc(OCc2ccc3ccccc3n2)cc1 (stereo unspecified)	27 nM	12 nM			2.5 mg/kg	1.2 mg/kg		
CCCC(CCc1nnn[nH]1)Cc1ccc(OCc2ccc3ccccc3n2)cc1 (stereo unspecified)	32 nM				7.2 mg/kg	7 mg/kg		
CC(CCc1nnn[nH]1)Cc1cccc(OCc2ccc3ccccc3n2)c1 (stereo unspecified)	150 nM	34 nM	40%					
c1ccc(C(CCc2nnn[nH]2)Cc2ccc(OCc3ccc4ccccc4n3)cc2)cc1 (stereo unspecified)	14 nM	8 nM						
O=C(O)CCC(Cc1cccc(OCc2ccc3ccccc3n2)c1)c1ccccc1 (stereo unspecified)	56 nM	52 nM	78%	100%				
CC(CCCc1cccc(OCc2ccc3ccccc3n2)c1)C(=O)O (stereo unspecified)	75 nM	85 nM						
c1cc(OCCCc2nnn[nH]2)cc(OCc2ccc3ccccc3n2)c1	79 nM	42 nM						
c1ccc2nc(COc3ccc(OCCCc4nnn[nH]4)cc3)ccc2c1	250 nM	69 nM						
c1ccc2nc(COc3ccc(CCCCc4nnn[nH]4)cc3)ccc2c1	45 nM		38%	100%				
CCCC(CCc1nnn[nH]1)Cc1cccc(OCc2ccc3ccccc3n2)c1 (stereo unspecified)	16 nM	11 nM	38%					
CCCc1c(OCC(O)COc2ccc3c(=O)cc(C(=O)O)oc3c2CCC)ccc(C(C)=O)c1O (stereo unspecified) [FPL-55712]	800 nM						inactive	inactive
CCCC(CCC(=O)O)Cc1cccc(OCc2ccc3ccccc3n2)c1 (stereo unspecified)	70 nM	50 nM						
CCCc1c(OCCCCc2nnn[nH]2)ccc(C(C)=O)c1O [TOMELUKAST]	1500 nM				> 30 mg/kg	> 30 mg/kg		

Now from value to compound, other results behind:

IC50 [3]	Ki [4]	SMILES	Inhibition [1]	Inhibition [2]	ED50 [5]	ED50 [6]	ED50 [7]	ED50 [8]
800 nM	1200 nM	O=C(O)CCCOc1ccc(OCc2ccc3ccccc3n2)cc1						
30 nM	21 nM	CCCC(CCC(=O)O)Cc1ccc(OCc2ccc3ccccc3n2)cc1 (stereo unspecified)			6.5 mg/kg	9.7 mg/kg		
20 nM	15 nM	c1ccc2nc(COc3ccc(CC4CCCC4Cc4nnn[nH]4)cc3)ccc2c1 (stereo unspecified)			10 mg/kg	12 mg/kg		
65 nM	31 nM	O=C(O)CCC(Cc1ccc(OCc2ccc3ccccc3n2)cc1)c1ccccc1 (stereo unspecified)	33%	50%				
450 nM	110 nM	O=C(O)CCCCc1ccc(OCc2ccc3ccccc3n2)cc1						
100 nM	43 nM	CC(CCC(=O)O)Cc1ccc(OCc2ccc3ccccc3n2)cc1 (stereo unspecified)						
370 nM	100 nM	O=C(O)CCCCc1cccc(OCc2ccc3ccccc3n2)c1						
37 nM	25 nM	c1ccc2nc(COc3ccc(CCC4(Cc5nnn[nH]5)CCCC4)cc3)ccc2c1			4.2 mg/kg	2.8 mg/kg		
60 nM	51 nM	O=C(O)CC1(CCc2ccc(OCc3ccc4ccccc4n3)cc2)CCCC1	73%	17%				
90 nM	100 nM	O=C(O)CC1CCCC1Cc1ccc(OCc2ccc3ccccc3n2)cc1 (stereo unspecified)						
500 nM	140 nM	CC(CCC(=O)O)Cc1cccc(OCc2ccc3ccccc3n2)c1 (stereo unspecified)						
